Screens deposited in PubChem by several laboratories.
ADAM17 inh – inhibitors of human ADAM17; P78536; recombinant ADAM17, EDANS/DABCYL FRET peptide cleavage; inhibition, % at 6.95 µM; actives 0.83% (n = 370,000); AID 720648;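 active = inhibition above the mean of compounds lying between control limits plus 3 SD, set per campaign, cut at about 8.5% in these data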;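 note: 0% = DMSO-only wells as the low control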
Target sequence (P78536 215-824 limits assumed): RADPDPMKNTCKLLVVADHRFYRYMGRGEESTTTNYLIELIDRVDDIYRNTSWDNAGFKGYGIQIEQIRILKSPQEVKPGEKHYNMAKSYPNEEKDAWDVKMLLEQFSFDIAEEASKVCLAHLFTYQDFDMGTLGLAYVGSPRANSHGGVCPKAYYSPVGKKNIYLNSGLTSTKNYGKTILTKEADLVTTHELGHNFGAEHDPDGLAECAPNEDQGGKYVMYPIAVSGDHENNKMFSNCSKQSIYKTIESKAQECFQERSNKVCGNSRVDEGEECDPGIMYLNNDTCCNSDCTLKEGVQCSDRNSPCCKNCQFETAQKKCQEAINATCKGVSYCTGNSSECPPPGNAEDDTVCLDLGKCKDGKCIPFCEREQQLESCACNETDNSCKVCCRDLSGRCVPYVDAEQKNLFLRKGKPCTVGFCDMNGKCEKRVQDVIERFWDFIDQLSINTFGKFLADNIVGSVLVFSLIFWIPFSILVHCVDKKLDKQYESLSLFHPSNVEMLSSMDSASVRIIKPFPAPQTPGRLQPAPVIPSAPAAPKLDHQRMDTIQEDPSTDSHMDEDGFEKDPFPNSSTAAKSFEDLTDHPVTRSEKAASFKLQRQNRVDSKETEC
FAS TE block – FAS thioesterase (human) inhibition; AID 602261; P49327; recombinant FAS-TE, OMFH fluorogenic substrate, fluorescence endpoint; actives 0.67% (n = 360,000); inhibition, % at 15 µM;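 active = compounds whose normalised, plate-corrected inhibition of enzyme fluorescence in the single-dose primary screen is 50% or more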;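 note: 0% = DMSO with enzyme and 100% = substrate without enzyme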
ADAM10 inh – inhibitors of human ADAM10; O14672; recombinant ADAM10, EDANS/DABCYL FRET peptide cleavage, 3 h; inhibition, % at 7 µM; actives 0.62% (n = 370,000); AID 720582;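 active = inhibition above a per-campaign cutoff equal to the mean of compounds falling between control-based bounds plus 3 SD, cut at about 20% in these data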;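 note: 0% = DMSO wells while the 100% control is not disclosed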
SENP1 inh – blocks the human SENP1 SUMO protease catalytic domain | Q9P0U3 | recombinant SENP1 catalytic domain, CyPet-SUMO1-YPet FRET cleavage | inhibition, % at 10 µM | actives 0.21% (n = 360,000) | AID 624204;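 active = inhibition at least 30% at 10 µM, raw YFP signal under a set limit, fluorescence ratio 0.5 to 1.5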;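 note: 0% = enzyme with DMSO and 100% = no enzyme wells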
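Material – human SENP1 catalytic domain · Input – SENP1 enzyme, 20 pM final · Compound dosing – single concentration of 10 µM compound, 0.5% DMSO final · Timing – enzyme reaction for 50 min at room temperature, dark · Measured by – FRET fluorescence in CFP and YFP emission channels · Control set – no-enzyme wells low, DMSO-plus-enzyme wells high control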
ADAM10 counter – inhibits human ADAM10 in ADAM17 exosite counter-screen; shares compounds with ADAM17 inh; recombinant ADAM10, EDANS/DABCYL FRET peptide cleavage, 3 h; inhibition, % at 6.95 µM; actives 47% (n = 2,900);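 active = mean inhibition over the triplicate runs exceeds the activity threshold set in the earlier primary screen, cut at about 20% in these data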;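 note: 0% = DMSO wells and 100% = marimastat wells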
ADAM17 confirm – confirmation of inhibitors of human ADAM17; shares compounds with ADAM17 inh; recombinant ADAM17, EDANS/DABCYL QFRET peptide cleavage; inhibition, % at 6.95 µM; actives 65% (n = 2,900);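 active = mean inhibition across replicates above the hit cutoff set in the primary screen, cut at about 8.5% in these data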;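 note: 0% = DMSO wells and 100% = marimastat wells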
Starred values were filed as active, the others as inactive; x = no result shown. An excerpt weighted towards active compounds, which were near 1.9% of everything screened.

SMILES | ADAM17 inh | FAS TE block | ADAM10 inh | SENP1 inh | ADAM10 counter | ADAM17 confirm
CN(C)c1cccc(/C=C2\CC3(OC(=O)c4ccco4)CCCN2C3)c1 (configuration not stated) | -4 | x | -4 | x | x | x
O=C(NCc1ccccc1)[C@@H]1CCCN1C(=O)[C@H]1CCCN1C(=O)c1ccc(F)cc1F | 0 | x | 2 | x | x | x
CCOC(=O)N1CCC(NC(=O)CS(=O)(=O)Cc2nc(-c3cccc(Cl)c3)oc2C)CC1 | 9.6* | -2 | -3 | 1 | 2 | 3
O=C(Nc1ccc(Cl)cc1)C1CCCN1S(=O)(=O)c1cccc2cccnc12 (configuration not stated) | 2 | x | 1 | x | x | x
Clc1ccc(-n2c(SCc3cccc4ccccc34)nnc2-c2ccccc2)cc1 | 5 | x | 12 | x | x | x
Cc1cc(C)c(S(=O)(=O)Nc2ccc3c(c2)CCC3)c(C)c1 | 13* | 18 | 18 | 1 | 26* | 12*
O=C(NCc1cccc(C(F)(F)F)c1)c1cccc(S(=O)(=O)NCc2ccccc2)c1 | 12* | 17 | 18 | 2 | 24* | 11*
COC(=O)c1ccc(CCc2cc(O)ccc2O)cc1 | x | 0 | x | -1 | x | x
O=C(CSc1nnc(-c2ccccc2)n1-c1ccc(Cl)cc1)Nc1ccccc1-c1ccccc1 | 11* | x | 19 | x | 21* | 14*
NC(=O)c1c(N)[nH]c(C(=O)c2ccccc2)c1-c1ccccc1 | 5 | x | 0 | x | x | x
COc1ccccc1-c1csc(C(O)c2ccccc2)n1 (configuration not stated) | 3 | 2 | -3 | 0 | x | x
COC(=O)[C@@H]1C[C@H]2CC[C@H](O)C[C@H]2N1Cc1ccccc1OC(=O)c1cccs1 | 11* | -4 | 3 | -19 | -5 | 0
CC1(C)Cc2c(c(=S)nc(-c3ccccc3)n2CCN2CCOCC2)CO1 | 8.7* | 9 | 2 | -2 | 3 | 6
Cc1ccc(O)c(Cc2cc(C)cc(Cc3cc(C)ccc3O)c2O)c1 | 9.4* | 22 | 11 | 1 | 30* | 14*
Cc1ccc(NC(=S)NNC(=O)c2c([N+](=O)[O-])c(C)nn2C)cc1 | 12* | -4 | 7 | 2 | 25* | 12*
COc1ccc([C@@H]2[C@@H]3C(=O)N(C(C)(C)C)C(=O)[C@@H]3[C@]3(Cc4ccccc4)C(=O)N(c4cccc(C)c4)C(=O)N23)cc1 | 1 | 29 | 10 | 0 | x | x
COc1ccccc1NC(=O)N(C)C[C@@H]1OCc2cnnn2CCCC(=O)N([C@@H](C)CO)C[C@H]1C | 8.8* | -6 | -1 | 0 | -5 | -2
O=C(COC(=O)c1ccc(Br)o1)Nc1cccc(S(=O)(=O)N2CCCCCC2)c1 | 9.8* | 8 | 12 | -1 | 26* | 15*
NS(=O)(=O)c1ccc(N/N=C/C=C/c2ccccc2[N+](=O)[O-])cc1 | 8.7* | 9 | 17 | 21 | 19 | 19*
O=C(N/N=C/c1ccc[nH]1)c1cc(-c2ccc(Cl)cc2)nc2ccccc12 | 9.6* | 19 | 16 | 5 | 22* | 15*
O=C(OCCN1CCN(C2CN(Cc3cn(Cc4ccc([N+](=O)[O-])cc4)nn3)S(=O)(=O)C2)CC1)c1cc2ccccc2o1 (configuration not stated) | -3 | x | 1 | x | x | x
CCc1nnc(NS(=O)(=O)c2ccc(NC(=S)NC(=O)/C=C/c3ccccc3)cc2)s1 | 2 | 27 | 11 | 1 | x | x
COc1ccc(CN2CN3Cc4cc(F)ccc4C3CS2(=O)=O)cc1 (configuration not stated) | 1 | x | 1 | x | x | x
C[C@@H]1ON(C)[C@H]2C[C@H]3c4cc(-c5ccc(F)cc5)ccc4CCN3C[C@@H]12 | -7 | x | -29 | x | x | x
O=C(c1ccc([N+](=O)[O-])o1)N1CCN(Cc2ccccc2)CC1 | -2 | 1 | -5 | 0 | x | x
COc1cc(NC(=O)c2ccc(S(=O)(=O)N(C)c3ccccc3)cc2)cc(OC)c1 | 10* | 38 | 15 | 1 | 30* | 17*
N#Cc1ccccc1CSc1ccccn1 | 9.1* | -3 | 12 | 1 | -8 | 0
N#Cc1cccc(NC(=O)c2cc(C3CCCCN3S(=O)(=O)c3ccccc3)on2)c1 (configuration not stated) | 12* | 21 | 14 | 2 | 18 | 12*
